From publication PMC3064798 (Nucleic Acids Research, 2011)
“And” between values parts separate entries of the source, which are not always exact repeats. Equal values may be shown once.

Tests used:
Vent(exo^−) polymerase [1] = molecular target: T1, Vent(exo^−) polymerase (Thermococcus litoralis, UniProt P30317, D141A/DEL1082-1471/DEL495-1032/E143A); assay: PCR of TCF1 exons 2 and 10 with TTP or HOMedUTP; format: biochemical; settings: 200 μM each dNTP
T1 sequence (P30317 with tags, fused parts or gaps D141A/E143A/DEL495-1032/DEL1082-1471): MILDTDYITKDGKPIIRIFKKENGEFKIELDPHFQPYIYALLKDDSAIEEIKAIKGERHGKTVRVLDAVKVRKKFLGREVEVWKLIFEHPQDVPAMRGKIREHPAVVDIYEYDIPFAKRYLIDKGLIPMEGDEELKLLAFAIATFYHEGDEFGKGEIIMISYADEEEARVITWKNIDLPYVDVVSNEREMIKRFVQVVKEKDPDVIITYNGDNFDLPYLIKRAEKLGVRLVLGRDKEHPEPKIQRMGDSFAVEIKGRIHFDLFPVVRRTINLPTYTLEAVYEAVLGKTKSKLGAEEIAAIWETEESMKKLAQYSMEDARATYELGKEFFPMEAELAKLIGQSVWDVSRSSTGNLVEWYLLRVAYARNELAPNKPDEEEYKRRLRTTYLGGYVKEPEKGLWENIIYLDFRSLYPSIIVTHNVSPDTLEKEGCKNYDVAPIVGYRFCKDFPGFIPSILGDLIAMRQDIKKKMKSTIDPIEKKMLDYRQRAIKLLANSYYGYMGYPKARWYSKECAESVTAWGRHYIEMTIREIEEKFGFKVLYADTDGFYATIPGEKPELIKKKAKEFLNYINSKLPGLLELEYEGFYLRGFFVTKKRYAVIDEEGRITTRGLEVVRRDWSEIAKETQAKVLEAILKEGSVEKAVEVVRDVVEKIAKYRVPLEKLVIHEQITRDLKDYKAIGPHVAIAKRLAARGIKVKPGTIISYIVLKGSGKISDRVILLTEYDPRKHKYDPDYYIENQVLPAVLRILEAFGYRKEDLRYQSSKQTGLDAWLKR
Outline: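 Human genomic DNA (~50 ng) was amplified with 0.4 µM primer pairs and one unit of Vent(exo−). Buffer was 1× ThermoPol (20 mM Tris–HCl pH 8.8, 2 mM MgSO4, etc.) with 1 M betaine. dATP, dCTP and dGTP were at 200 μM each, with TTP or HOMedUTP. Cycling: 95°C 4 min; 35× (95°C 30 s, 59°C 30 s, 72°C 90 s); 72°C 7 min. Expected products: 602 bp (exon 2) and 670 bp (exon 10).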

Vent(exo^−) polymerase [2] = molecular target: T1, Vent(exo^−) polymerase; assay: Nucleotide selectivity; format: biochemical; settings: each mismatch combination
Outline: (§1)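 Base discrimination was measured by PEP assay. OligoTemplate-4 was replaced with 40 nM oligoTemplate-2 or oligoTemplate-5 to give mismatched template bases. For the T—G mismatch, 5 nM BODIPY-FL primer-3 was hybridised to 40 nM oligoTemplate-8. The selectivity ratio is the mismatched IC50 divided by the matched IC50.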

Vent(exo^−) polymerase [3] = molecular target: T1, Vent(exo^−) polymerase; settings: cited from earlier work
Therminator polymerase [4] = molecular target: T2, Therminator polymerase (Thermococcus sp., UniProt Q56366, A485L/D141A/E143A); assay: Nucleotide selectivity; format: biochemical
T2 sequence (Q56366 1-775 D141A/E143A/A485L): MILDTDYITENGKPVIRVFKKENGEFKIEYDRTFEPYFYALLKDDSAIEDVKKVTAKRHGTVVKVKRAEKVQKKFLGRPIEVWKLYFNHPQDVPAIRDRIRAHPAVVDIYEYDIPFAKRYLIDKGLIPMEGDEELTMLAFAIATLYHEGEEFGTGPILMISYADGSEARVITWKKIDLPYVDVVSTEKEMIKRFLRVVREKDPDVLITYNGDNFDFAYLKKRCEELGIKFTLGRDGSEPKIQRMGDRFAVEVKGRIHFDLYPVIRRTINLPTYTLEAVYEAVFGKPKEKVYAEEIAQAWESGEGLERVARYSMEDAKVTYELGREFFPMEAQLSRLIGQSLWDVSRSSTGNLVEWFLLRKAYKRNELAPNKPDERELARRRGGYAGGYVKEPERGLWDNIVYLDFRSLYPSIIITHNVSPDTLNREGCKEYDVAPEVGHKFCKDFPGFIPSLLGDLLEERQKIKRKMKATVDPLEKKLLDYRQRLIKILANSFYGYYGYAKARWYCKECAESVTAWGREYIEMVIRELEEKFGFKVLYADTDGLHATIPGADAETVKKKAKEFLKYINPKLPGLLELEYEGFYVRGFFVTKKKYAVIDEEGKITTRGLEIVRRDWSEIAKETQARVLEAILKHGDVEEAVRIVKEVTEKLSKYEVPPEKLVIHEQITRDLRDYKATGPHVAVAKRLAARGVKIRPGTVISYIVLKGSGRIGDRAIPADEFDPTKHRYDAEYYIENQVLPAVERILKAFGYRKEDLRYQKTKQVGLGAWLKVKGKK
Outline: as §1

Vent(exo^−) polymerase [5] = molecular target: T1, Vent(exo^−) polymerase; assay: Weighted-sum assay for termination; format: biochemical; settings: nucleotide at 3 μM (∼1000× IC50), oligoTemplate-7
[6] = Photochemical cleavage studies; format: physicochemical; settings: 50 mM NaN3; 365 nm UV; incorporated in primer-1/oligoTemplate-4
Outline: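 Analogs (100 nM final) were incorporated as in PEP on BODIPY-FL primer-1/oligoTemplate-4 (10 nM/80 nM). Reactions were quenched in FBD solution (20% formamide, 10 mM Na2EDTA pH 8.0, Blue Dextran) or 50 mM sodium azide. Samples were irradiated at 365 nm for various times, then iced, mixed with formamide stop solution and run on an AB 377 sequencer. DT50 is the time for 50% cleavage, from triplicates ± 1 SD.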

Therminator polymerase [7] = molecular target: T2, Therminator polymerase; assay: Weighted-sum assay for termination; format: biochemical; settings: nucleotide at 3 μM (∼1000× IC50), oligoTemplate-7
Therminator polymerase [8] = molecular target: T2, Therminator polymerase; assay: Ten cycle CRT sequencing; format: biochemical; settings: 3 μM; UV cleavage in 50 mM sodium azide
Outline: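 Biotinylated oligoTemplate-7 was bound to streptavidin M-270 beads with BODIPY-FL primer-2S, then preloaded with 0.5 U Therminator in 1× ThermoPol on ice for 5 min. Each cycle: incorporation at 65°C for 5 min, W10 washes, then 365 nm UV (~0.7 W/cm2, 4× 1 min) in 50 mM azide and ThermoPol washes. After ten cycles, products were run on a 10% polyacrylamide gel (377). Band quantification gave cycle efficiency (incorporation × cleavage) and dephasing (%n–2, %n–1, %n+1).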

TaqFS polymerase = TaqFS polymerase (Thermus aquaticus, UniProt P19821, F667Y/G46D); assay: PEP; format: biochemical; settings: TaqFS; Not Active = no visible +1 band in 377 gel image at 100 μM
Outline: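 Polymerase end-point assay for single-base incorporation. 5 nM BODIPY-FL-labelled primer-1 was hybridised to 40 nM oligoTemplate-4, with the interrogation base complementary to dU. Absence of a +1 band on the 377 gel image at 100 μM counts as not active. IC50 was averaged from triplicates ± 1 SD. Incorporation bias is the analog IC50 divided by the natural-nucleotide (HOMedUTP) IC50.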

Sequence of TaqFS polymerase (P19821 whole entry G46D/F667Y): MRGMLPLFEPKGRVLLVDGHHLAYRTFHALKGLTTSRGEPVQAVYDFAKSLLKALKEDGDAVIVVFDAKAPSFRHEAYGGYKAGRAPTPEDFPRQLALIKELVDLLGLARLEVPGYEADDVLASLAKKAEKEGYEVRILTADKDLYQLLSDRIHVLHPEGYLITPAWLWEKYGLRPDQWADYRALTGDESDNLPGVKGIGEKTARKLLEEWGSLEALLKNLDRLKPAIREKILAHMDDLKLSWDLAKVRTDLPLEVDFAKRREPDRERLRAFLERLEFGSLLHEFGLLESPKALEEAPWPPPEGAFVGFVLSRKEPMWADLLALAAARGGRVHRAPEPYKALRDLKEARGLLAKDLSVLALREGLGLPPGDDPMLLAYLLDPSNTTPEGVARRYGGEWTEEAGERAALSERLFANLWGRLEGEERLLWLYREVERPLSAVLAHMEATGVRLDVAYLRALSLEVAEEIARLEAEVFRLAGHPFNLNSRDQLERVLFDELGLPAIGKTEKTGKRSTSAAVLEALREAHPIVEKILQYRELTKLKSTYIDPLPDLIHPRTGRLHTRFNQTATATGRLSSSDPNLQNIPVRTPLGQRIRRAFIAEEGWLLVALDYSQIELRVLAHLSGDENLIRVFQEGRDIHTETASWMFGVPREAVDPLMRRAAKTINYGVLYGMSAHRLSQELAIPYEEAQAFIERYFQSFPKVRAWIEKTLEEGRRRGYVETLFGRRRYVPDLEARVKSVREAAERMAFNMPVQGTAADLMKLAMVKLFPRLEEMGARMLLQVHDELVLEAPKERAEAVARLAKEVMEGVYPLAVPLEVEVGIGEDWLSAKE

Row | SMILES | Selectivity ratios / mismatch discrimination (in words) (Therminator polymerase [4]) | Weighted-sum value (Vent(exo^−) polymerase [5]) | DT50 values (time at which 50% of 2-nitrobenzyl groups were photochemically cleaved) [6] | Weighted-sum value (Therminator polymerase [7]) | further results
1 | O=c1[nH]c(=O)n([C@H]2C[C@H](O)[C@@H](COP(=O)(O)OP(=O)(O)OP(=O)(O)O)O2)cc1CO [HOMedUTP, 5-hydroxymethyl-2′-deoxyuridine triphosphate] |  |  |  |  | PCR product yield and size, HOMedUTP in place of TTP (Vent(exo^−) polymerase [1]): Comparable yields and product size; Selectivity ratio (mismatched IC50/matched IC50) (Vent(exo^−) polymerase [2]): greater than three orders of magnitude
2 | C=CCO[C@H]1C[C@H](n2cnc3c(N)ncnc32)O[C@@H]1COP(=O)(O)OP(=O)(O)OP(=O)(O)O [3′-O-allyl-dATP] |  |  |  |  | Incorporation by polymerase (in words) (Vent(exo^−) polymerase [3]): not efficiently incorporated
3 | CC(C)[C@H](OCc1cn([C@H]2C[C@H](O)[C@@H](COP(=O)(O)OP(=O)(O)OP(=O)(O)O)O2)c(=O)[nH]c1=O)c1ccccc1[N+](=O)[O-] [dU.IV, 5-[(S)-1-(2-Nitrophenyl)-2-methyl-propyloxy]methyl-2'-deoxyuridine-5’-triphosphate] | almost three orders of magnitude | 1.7 and 1.7 ± 0.1 | 1.8 s and 1.8 ± 0.1 s | 1.9 and 1.9 ± 0.2 | 
4 | CC(C)(C)[C@H](OCc1cn([C@H]2C[C@H](O)[C@@H](COP(=O)(O)OP(=O)(O)OP(=O)(O)O)O2)c(=O)[nH]c1=O)c1ccccc1[N+](=O)[O-] [dU.V, 5-[(S)-1-(2-nitrophenyl)-2,2-dimethyl-propyloxy]methyl-2'-deoxyuridine-5’-triphosphate] | almost three orders of magnitude | 1.0 and 1.0 ± 0.0 | 1.3 s and 1.3 ± 0.1 s | 1.0 and 1.0 ± 0.0 | Overall signal of reaction products over the 10 CRT cycles (Therminator polymerase [8]): remained relatively constant; IC50 values (activity in words) (TaqFS polymerase): not incorporated
5 | Cc1cn([C@H]2C[C@H](O)[C@@H](COP(=O)(O)OP(=O)(O)OP(=O)(O)O)O2)c(=O)n(Cc2ccccc2[N+](=O)[O-])c1=O [T.I, N^3-(2-Nitrobenzyl)-thymidine-5’-triphosphate] | indiscriminately against all mismatched template bases |  |  |  | 
